Source: PubChem BioAssay (several laboratories)
SR-BI uptake up = SR-BI HDL lipid transfer activation. activation, % at 12.5 µM. AID 504775. hit rate 0.096% among 320,000. CHO ldlA[mSR-BI] cells, DiI-HDL uptake fluorescence, 3 h; 100 = double the neutral-control signal;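 active = mean replicate activation of at least 60% and every replicate at or above 60%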;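 note: 0% = median plate neutral-control signal and 100% = twice that signal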
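Assay system: LDL receptor-deficient CHO ldlA cells overexpressing murine SR-BI / Medium: BSA-supplemented, HEPES-buffered Ham's F12, pH 7.4 / Probe or stimulus: DiI-labelled HDL at 10 µg/mL final / Timing: compound with DiI-HDL co-incubation, 3 h at 37 °C / Technique: bottom-read cell fluorescence after medium removal, ex 550/em 595 nm / Measure: HDL uptake via cellular fluorescence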
SR-BI HDL uptake = inhibitors of mouse SR-BI mediated HDL lipid uptake. Q61009. ldlA[mSR-BI] CHO cells, DiI-HDL uptake fluorescence, 3 h. inhibition, % at 12.5 µM. hit rate 0.96% among 320,000. AID 488896;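 active = mean replicate inhibition of at least 70% and a set share of replicates each scoring 70 or more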;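 note: 0% = median of neutral control wells and 100% = median of positive control wells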
CDK5 p35 inh = blocks human CDK5/p35 kinase activity; Q00535+Q15078; Recombinant CDK5/p35, ADP-Glo luminescence, 60 min; inhibition, % at 10 µM; hit rate 0.01% among 330,000;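 active = highest replicate inhibition of at least 50% and at least 75% of replicates reaching 50%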;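 note: plate controls were DMSO neutral control for no effect and GW8510 at 10 µM for full effect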
PKA-R1A activ = activators of PKA-R1A complex; P00514+P68181; PKA-R1A dissociation, Cy5-IP20 fluorescence polarization; scaled: DMSO 0%, 113 µM cGMP 100%; activation, % at 11.4 µM; hit rate 0.083% among 340,000; AID 504707;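 active = percent activation above the mean of all tested compounds plus 3 SD, cut at about 19% in these data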;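 note: higher means more PKAc released from R1A so a rise in polarization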
dFosB activator = enhances mouse delta FosB homodimer DNA binding; purified delta FosB, TAMRA-CDK5 oligo fluorescence polarization; percent of positive-control signal above neutral wells; AID 493131; P13346; hit rate 0.99% among 340,000; activation, % at 25 µM;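 active = mean activation above about 17%, with every replicate also reaching it, limit read from the data, passing the limit was not always enough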
Target sequence (P13346 whole entry, looked up): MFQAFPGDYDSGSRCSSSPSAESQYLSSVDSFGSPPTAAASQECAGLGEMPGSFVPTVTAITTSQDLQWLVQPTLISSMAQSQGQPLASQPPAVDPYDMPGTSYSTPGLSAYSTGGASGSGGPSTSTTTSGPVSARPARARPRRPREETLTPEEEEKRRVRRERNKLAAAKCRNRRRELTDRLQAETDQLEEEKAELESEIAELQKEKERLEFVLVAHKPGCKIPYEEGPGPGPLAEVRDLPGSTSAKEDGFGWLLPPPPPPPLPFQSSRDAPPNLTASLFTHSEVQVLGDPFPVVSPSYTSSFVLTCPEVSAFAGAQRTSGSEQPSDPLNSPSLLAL
PKA-R2B activ = PKA-R2B complex activation; PKA-R2B holoenzyme dissociation, Cy5-IP20 fluorescence polarization; R2B truncated from residue 108, S112A mutant; 0% DMSO only, 100% 113 µM cGMP; activation, % at 11.4 µM; hit rate 0.079% among 340,000; AID 504700;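 active = activation above a cutoff set at the mean over all compounds plus 3 SD, cut at about 18% in these data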;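 note: higher means more holoenzyme dissociation and a rise in polarization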
* marks the source's active call; other numbers are inactive results. A selection: hits, their analogues and other compounds. The true share with any hit is near 2.1%.

What do the screens show for `COc1ccc(-c2cc(C(=O)Nc3cc(C)n(Cc4ccc(Cl)cc4)n3)no2)cc1OC`?
SR-BI uptake up: -70; SR-BI HDL uptake: inconclusive; CDK5 p35 inh: -2; PKA-R1A activ: -7; dFosB activator: 32*; PKA-R2B activ: 4

How did CN(c1ccccc1)S(=O)(=O)c1cccc(C(=O)NCC(c2cccs2)N2CCOCC2)c1 (stereo not drawn) do in these assays?
PKA-R1A activ: -9; PKA-R2B activ: -1

What do the screens show for `O=C(CSc1nnc(NC(=O)C2CC2)s1)Nc1ccccc1C(F)(F)F`?
CDK5 p35 inh: -1; PKA-R1A activ: -10; dFosB activator: 14; PKA-R2B activ: 3

How did CC(C)Nc1ccc(Nc2ccnc3cc4ccccc4cc23)cc1 do in these assays?
SR-BI uptake up: -77; SR-BI HDL uptake: 77*; CDK5 p35 inh: -8; PKA-R1A activ: -1; dFosB activator: 68*; PKA-R2B activ: -6

How did Cc1nn(C)c(Cl)c1S(=O)(=O)N1CCC(CO)(CCc2ccccc2)CC1 do in these assays?
SR-BI uptake up: -3; SR-BI HDL uptake: 3; CDK5 p35 inh: 0; PKA-R1A activ: 12; dFosB activator: -4; PKA-R2B activ: 6

Results for C#CCOCCOCCOCCNc1nc(N2CCN(C(=O)[C@H](CCCCN)n3cc([C@@H](N)C(C)CC)nn3)CC2)nc(N2CCN(C(=O)[C@H](Cc3cc4ccccc4[nH]3)n3cc([C@@H](N)CC(C)C)nn3)CC2)n1 (stereo partly drawn) ?
SR-BI uptake up: -10; SR-BI HDL uptake: 10; CDK5 p35 inh: 8; PKA-R1A activ: -3; dFosB activator: 34*; PKA-R2B activ: -8

Results for CCC(C)C(=O)Nc1nc(C)c(-c2csc(Nc3cc(OC)ccc3OC)n2)s1 (stereo not drawn) ?
SR-BI uptake up: -80; SR-BI HDL uptake: 80*; CDK5 p35 inh: -1; PKA-R1A activ: -7; dFosB activator: -12; PKA-R2B activ: 3

What do the screens show for `CN(C)c1ccc(C(CNC(=O)Cc2cccc3ccccc23)N(C)C)cc1` (stereo not drawn)?
SR-BI uptake up: -3; SR-BI HDL uptake: 3; CDK5 p35 inh: 0; PKA-R1A activ: 8; dFosB activator: -16; PKA-R2B activ: 4

What do the screens show for `COc1cc(-c2cc(C(=O)Nc3ccccc3N3CCOCC3)c3ccccc3n2)cc(OC)c1OC`?
SR-BI uptake up: -56; SR-BI HDL uptake: 56; CDK5 p35 inh: -3; PKA-R1A activ: -15; dFosB activator: -6; PKA-R2B activ: -8

How did Cn1nc(C(F)(F)F)c2cc(C(=O)Nc3ccc(F)cc3)sc21 do in these assays?
SR-BI uptake up: -76; SR-BI HDL uptake: 76*; CDK5 p35 inh: 1; PKA-R1A activ: 6; dFosB activator: -23; PKA-R2B activ: 0

Results for Cc1nc(NC(=O)c2ccccc2)sc1-c1csc(NCCc2ccccc2)n1 ?
SR-BI uptake up: -76; SR-BI HDL uptake: 76*; CDK5 p35 inh: -2; PKA-R1A activ: -3; dFosB activator: -7; PKA-R2B activ: -5

How did Cc1ccc(C(=O)Nn2c(C)nc3ccccc3c2=O)cc1C do in these assays?
SR-BI uptake up: -9; SR-BI HDL uptake: 9; CDK5 p35 inh: 0; PKA-R1A activ: 5; dFosB activator: 0; PKA-R2B activ: 8

How did COC(=O)c1ccccc1CSc1nsc(/C=C/N(C)C)c1C#N do in these assays?
SR-BI uptake up: -101; SR-BI HDL uptake: 101*; CDK5 p35 inh: 1; PKA-R1A activ: -12; dFosB activator: -8; PKA-R2B activ: -8

What do the screens show for `CCn1c(=O)c(C(=O)NNS(=O)(=O)c2ccc(NC(=O)OC)cc2)c(O)c2ccccc21`?
CDK5 p35 inh: 3; PKA-R1A activ: 3; dFosB activator: -5; PKA-R2B activ: 0

What do the screens show for `COC(=O)c1ccc(Oc2coc3cc(OCc4ccc([N+](=O)[O-])cc4)ccc3c2=O)cc1`?
SR-BI uptake up: -3; SR-BI HDL uptake: 3; CDK5 p35 inh: -2; PKA-R1A activ: -7; dFosB activator: -8; PKA-R2B activ: -10

Results for O=C(COC(=O)CSc1ccc([N+](=O)[O-])cc1)NCCC1=CCCCC1 ?
SR-BI uptake up: 18; SR-BI HDL uptake: -18; CDK5 p35 inh: 0; PKA-R1A activ: -1; dFosB activator: 0; PKA-R2B activ: -2

What do the screens show for `Cc1ccc(S(=O)(=O)N2CCN(C(=O)N(c3ccccc3)c3ccccc3)CC2)cc1`?
SR-BI uptake up: 3; SR-BI HDL uptake: -3; CDK5 p35 inh: 0; PKA-R1A activ: -9; dFosB activator: -5; PKA-R2B activ: -6

What do the screens show for `COc1cc(C(=O)Nc2cccc(NC(=O)c3cccs3)c2)cc(OC)c1OC`?
SR-BI uptake up: -78; SR-BI HDL uptake: 78*; CDK5 p35 inh: 1; PKA-R1A activ: -5; dFosB activator: -14; PKA-R2B activ: 0

Results for CC(=O)Nc1sc(N)nc1-c1ccccc1 ?
SR-BI uptake up: 41; SR-BI HDL uptake: -41; CDK5 p35 inh: 0; PKA-R1A activ: -9; dFosB activator: 2; PKA-R2B activ: -13

What do the screens show for `CCNc1c(NS(=O)(=O)c2ccc(OC)c(Cl)c2)c(=O)oc2ccccc12`?
SR-BI uptake up: 10; SR-BI HDL uptake: -10; CDK5 p35 inh: 0; PKA-R1A activ: -3; dFosB activator: 2; PKA-R2B activ: 3

What do the screens show for `CCC(=O)Nc1ccc(Cl)c(NC(=S)NC(=O)c2ccco2)c1`?
SR-BI uptake up: -96; SR-BI HDL uptake: 96*; CDK5 p35 inh: 1; PKA-R1A activ: -1; dFosB activator: -5; PKA-R2B activ: -11

Results for COc1ccc(NC(=O)Cn2nnc(C(=O)NCc3cccs3)c2N)cc1 ?
SR-BI uptake up: -1; SR-BI HDL uptake: 1; CDK5 p35 inh: 0; PKA-R1A activ: 5; dFosB activator: 14; PKA-R2B activ: -8

Results for CSc1ccccc1OCc1cc(C(=O)NCCn2nc(C)cc2C)no1 ?
SR-BI uptake up: -72; SR-BI HDL uptake: 72*; CDK5 p35 inh: 1; PKA-R1A activ: 0; dFosB activator: -9; PKA-R2B activ: -10

How did COc1ccc(S(=O)(=O)Nc2cc3c4c(c2)CC(=O)N4CCC3)cc1OC do in these assays?
PKA-R1A activ: 0; PKA-R2B activ: -4

How did COc1ccc(NC(=O)c2c(N)no[n+]2[O-])c(OC)c1 do in these assays?
SR-BI uptake up: -13; SR-BI HDL uptake: 13; CDK5 p35 inh: 0; PKA-R1A activ: 3; dFosB activator: -3; PKA-R2B activ: 3

What do the screens show for `CCOc1cc(C(=O)Nc2ccc3c(c2)OCO3)ccc1OC(F)F`?
SR-BI uptake up: -89; SR-BI HDL uptake: 89*; CDK5 p35 inh: 1; PKA-R1A activ: -2; dFosB activator: 15; PKA-R2B activ: -9

How did COc1ccc(COc2cc(-c3cccc(OC)c3)nc3ccc(NC(=O)c4ccc(C)cc4)cc23)cc1 do in these assays?
SR-BI uptake up: -72; SR-BI HDL uptake: 72*; CDK5 p35 inh: 0; PKA-R1A activ: 2; dFosB activator: 0; PKA-R2B activ: -12
